For 21 compounds, Activity results are on record in ChEMBL document CHEMBL1165845, “Synthesis and biological evaluation of analogues of a novel inhibitor of beta-amyloid secretion” (J Med Chem, 2010).

Data set [1] deals with H4. The data set is described as follows: Activation of alpha-secretase in human H4 cells expressing wild type betaAPP695 assessed as increase in sAPPalpha levels at 10 uM after 24 hrs by Western blotting. In kind it is cell-based. Summed up:
(§1)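 H4βAPP695wt cells are switched to serum-free medium 24 h before treatment, then exposed to drug in DMSO or vehicle for 24 h. Conditioned medium gets protease inhibitors and is cleared, with its volume adjusted to lysate protein; sAPPα is probed with 6E10 and sAPPβ with a specific antibody (1:1000), detected by ECL. Lysates in RIPA (20 μg protein) go on 4-20% Bis-Tris gels. Bands are quantified by densitometry.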
On the technique in general: Immunoblotting shows a protein as a band on a membrane.

Data set [2] has as its system H4. The experiment in a line: Induction of alpha-secretase-mediated reduction in amyloid beta secretion in human H4 cells expressing wild type betaAPP695 […] in presence of PKC-inhibitor rottlerin. The data set is classed as cell-based. Summed up: (§2)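 H4βAPP695wt cells in serum-free medium receive a PKC inhibitor 30 min before a 24 h drug challenge. Secreted Aβ is measured by ELISA and compared with the respective control for each inhibitor, N = 4.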

The subject of data set [3] is H4. The data set is described as follows: Induction of alpha-secretase-mediated reduction in amyloid beta secretion in human H4 cells expressing wild type betaAPP695 by […] in presence of PKC-inhibitor calphostin C. The data set is classed as cell-based. Summed up: as §2
Data set [4] concerns H4. The data set is described as follows: Activation of alpha-secretase in human H4 cells expressing wild type betaAPP695 assessed as increase in ratio of active-ADAM9 to pro-ADAM9 level at 10 uM after 24 hrs by Western blotting. The data set is classed as cell-based. A digest of the protocol:
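H4βAPP695wt cells are held in serum-free medium for 24 h, then given increasing drug concentrations for 24 h. RIPA lysates (20 μg protein) are immunoblotted with antibodies for ADAM9, ADAM10 and ADAM17, and pro and active forms are quantified by densitometry as an active/pro ratio, N = 3 per group.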

The test system of data set [5] is H4. The experiment in a line: Activation of alpha-secretase in human H4 cells expressing wild type betaAPP695 assessed as increase in sAPPbeta levels at 10 uM after 24 hrs by Western blotting. In kind it is cell-based. A digest of the protocol:
as §1

For data set [6], the system named is H4. The data set is described as follows: Increase in alpha-secretase activity in human H4 cell lysate expressing wild type betaAPP695 at 10 uM after 24 hrs by fluorescence method. In kind it is cell-based. A digest of the protocol:
(§3)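 H4βAPP695wt cells are treated with drug or vehicle for 24 h, washed in cold PBS and lysed on ice for 10 min. 50 μg lysate protein plus reaction buffer and fluorogenic peptide substrate are incubated 2 h at 37 °C in the dark. Fluorescence is read at ex 355/em 510 nm after subtracting the no-lysate blank, N = 6.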

Data set [7] deals with H4. The experiment in a line: Induction of alpha-secretase-mediated reduction in amyloid beta secretion in human H4 cells expressing wild type betaAPP695 by […] in presence of PKC-inhibitor bisindolyl-maleimide. In kind it is cell-based. Summed up:
as §2

The test system of data set [8] is H4. The experiment in a line: Induction of alpha-secretase-mediated reduction in amyloid beta secretion in human H4 cells expressing wild type betaAPP695 assessed as remaining drug activity treated with media containing human THLE3 cells incubated with 10 uM compound for 24 hrs measured 24 hrs after media treatment […]. In kind it is cell-based.
Data set [9] has as its system H4. The experiment in a line: Activation of alpha-secretase in human H4 cells expressing wild type betaAPP695 assessed as increase in alpha-CTF levels at 10 uM after 24 hrs by Western blotting. In kind it is cell-based. A digest of the protocol:
as §1

Data set [10] deals with H4. The experiment in a line: Induction of alpha-secretase-mediated reduction in amyloid beta secretion in human H4 cells expressing wild type betaAPP695 treated with media containing human THLE3 cells incubated with 10 uM compound for 24 hrs […]. In kind it is cell-based. On the set-up: scale not given: the % may be the effect or the level left. The settings on record: in the assay text read “20 uM” for “10 uM”.

Data set [11] deals with H4. The data set is described as follows: Increase in alpha-secretase activity in human H4 cells expressing wild type betaAPP695 at 10 uM after 24 hrs by fluorescence method. The data set is classed as cell-based. A digest of the protocol: as §3
Data set [12] relates to H4. The data set is described as follows: Induction of alpha-secretase-mediated reduction in amyloid beta secretion in human H4 cells expressing wild type betaAPP695 placed in lower chamber treated with […] compound placed in upper chamber containing human Caco-2 cells for 4 hrs measured 24 hrs after media treatment […]. In kind it is cell-based. Set-up: scale not given: the % may be the effect or the level left. A digest of the protocol:
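Caco-2 cells are seeded at 70000 per Transwell insert and grown 21 days to TEER >160 Ω/cm2. Drug at 40 μM with 20 μg/mL lucifer yellow goes in the apical chamber in serum-free medium. After 4 h, basal medium is checked for lucifer yellow and applied to H4βAPP695wt cells for 24 h. Secreted Aβ by ELISA is compared with direct 10 μM drug as % activity passing.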

Data set [13] concerns H4. The experiment in a line: Induction of alpha-secretase-mediated amyloid beta lowering activity in human H4 cells expressing wild type betaAPP695 at 1 uM after 24 hrs by ELISA. In kind it is cell-based. Summed up: (§4)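 Serum-starved H4βAPP695wt cells are treated for 24 h with drug in DMSO (0.02% DMSO vehicle control). Total Aβ in conditioned medium is measured by sandwich ELISA with 6E10 capture and 4G8 detection, normalized to lysate protein by BCA. Cytotoxicity is read as total cell protein. Quadruplicate wells in 1-4 independent experiments give the % decrease versus vehicle.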
A general note: An ELISA detects its analyte on a solid surface through an enzyme-linked reagent.

Data set [14] relates to H4. The experiment in a line: Induction of alpha-secretase-mediated reduction in amyloid beta secretion in human H4 cells expressing wild type betaAPP695 at 10 uM after 24 hrs […] relative to control. In kind it is cell-based. On the set-up: scale not given: the % may be the effect or the level left. A digest of the protocol: as §4
Data set [15] deals with H4. The data set is described as follows: Induction of alpha-secretase-mediated reduction in amyloid beta secretion in human H4 cells expressing wild type betaAPP695 at 30 uM after 24 hrs […] relative to control. On the set-up: scale not given: the % may be the effect or the level left. In kind it is cell-based. A digest of the protocol: as §4
The subject of data set [16] is H4. The experiment in a line: Cytotoxicity against human H4 cells expressing wild type betaAPP695 assessed as decrease in cell protein at 10 uM after 24 hrs. The data set is classed as cell-based. On the set-up: scale not given: the % may be the effect or the level left. The settings on record: h4, 24 h. A digest of the protocol:
as §4

For data set [17], the system named is H4. The experiment in a line: Cytotoxicity against human H4 cells expressing wild type betaAPP695 assessed as decrease in cell protein at 30 uM after 24 hrs. In kind it is cell-based. On the set-up: scale not given: the % may be the effect or the level left. The note with it: h4, 24 h. A digest of the protocol:
as §4

The subject of data set [18] is Mus musculus. The data set is described as follows: Reduction in amyloid beta levels in transgenic C57BL/6 mouse brain at 100 mg/kg, iv after 6 hrs. The data set is classed as functional. On the set-up: scale not given: the % may be the effect or the level left. A digest of the protocol:
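Two-month-old female APPswe/PSEN1dE9 C57BL/6 mice (20-25 g) under ketamine/xylazine receive retro-orbital iv injection of 2.5 mg in 150 μL (∼100-125 mg/kg) or vehicle. After 6 h, one hemisphere without cerebellum is homogenized in 5 M guanidine HCl/50 mM Tris pH 8.3. Total Aβ is measured by ELISA and normalized to brain protein by BCA.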

The test system of data set [19] is H4. The data set is described as follows: Cytotoxicity against human H4 cells expressing wild type betaAPP695 at 10 uM after 24 hrs by methylene blue staining. The data set is classed as cell-based. The settings on record: h4, 24 h. A digest of the protocol:
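Primary screen in H4βAPP695wt cells: drugs are delivered by the hanging drop method at an estimated 10-25 μM, and conditioned medium is collected at 24 h. Cytotoxicity is assessed by methylene blue staining of cells in the wells, with each compound run in a single well and hits rescreened in duplicate.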

Active and inactive are the calls of the source. No cut-off for these calls is given here.

In the case of `O=C(NCCSCc1cccc(Cl)c1)c1c(Cl)cccc1Cl`, the result in [1], in data set [2], in [3], in data set [7], in data set [9] and in [13] was Active. Further, the Activity was 31% in [4]; 50% in [8]; 34.6% in [10]; 20% in data set [11]; 26.7% in [12]; 75.3% in data set [14]. Also, the outcome in data set [5] and in data set [6] was inactive.
`O=C(NCCSCc1ccccc1)c1c(Cl)cccc1Cl`: the Activity in data set [15] was 58.6%; in data set [16], -1.1%; in [8], 52%; in data set [10], 27%; in data set [12], 31%; in [17], -0.7%. Also, the Activity in [14] was determined as 51.6%.
On to `COc1cccc(CSCCNC(=O)c2c(Cl)cccc2Cl)c1OC`, for which the Activity is 72.8% in [15]; -0.1% in [16]; 3% in data set [8]; 1.9% in [10]; 26.5% in data set [12]; 8.7% in data set [17]. In addition, in data set [14], the Activity amounted to 57.8%.
Turning to `COc1cc(Cl)cc(CSCCNC(=O)c2c(Cl)cccc2Cl)c1`, the Activity amounted to 81% in data set [15]; 0.9% in [16]; 49% in [8]; 33.5% in [10]; 2.7% in data set [12]; 0.4% in [17]. Further, the Activity in data set [14] came to 67.7%.
Take `O=C(NCCSCc1cccc(O)c1)c1c(Cl)cccc1Cl`: the Activity in [15] was 67.7%; in data set [16], 6.3%; in data set [8], 41%; in data set [10] it was 23.1%; in [17], 6.6%; in data set [14], 56.4%.
On to `Cc1cccc(CSCCNC(=O)c2c(Cl)cccc2Cl)c1`, for which the Activity in data set [15] came out at 85.8%; in data set [16], 11.7%; in [8], 54%; in data set [18] it was 39.6%; in [10] it was 38.3%; in data set [12], 49.9%. The Activity in [17] is 16.6%; in data set [14] it was 70.5%.
For the compound `O=C(NCCSCc1ccc(Cl)cc1)c1ccc(Cl)cc1Cl`, the Activity entry in [19] was “Non-toxic”; in [14], 5.3%.
For the compound `COc1cccc(CSCCNC(=O)c2c(Cl)cccc2Cl)c1`, the Activity worked out at 73.9% in data set [15]; 8.4% in [16]; 37% in data set [8]; 22.2% in [10]; 17.9% in data set [12]; 13.2% in data set [17]. The Activity in [14] was 60.6%.
On to `O=C(NCCSCc1ccccc1)c1ccccc1`, for which the Activity in [15] was 5.5%; in data set [16], 0.7%; in [17] it was -4.1%; in data set [14], -5.7%.
On the same counts, the results for `O=C(NCCSCc1ccc(O)cc1)c1c(Cl)cccc1Cl` are 56.7%, 8.7%, 4.4% and 13.1%.
On the same counts, the results for `O=C(NCCSCc1cccc(Cl)c1)c1c(F)cccc1F` are 21.6%, 5.1%, 8.1% and 4.9%.
Regarding `COc1cccc(CSCCNC(=O)c2c([N+](=O)[O-])cccc2[N+](=O)[O-])c1`, the Activity in [15] is -2.8%; in [16] it was 3.7%; in data set [17], -3.8%; in data set [14] it was -14.1%.
On the same counts, the results for `O=C(NCCSCc1cccc([N+](=O)[O-])c1)c1c(Cl)cccc1Cl` are 72.5%, 7.5%, 24.6% and 58.5%.
Take `O=C(NCC[S+]([O-])Cc1cccc(Cl)c1)c1c(Cl)cccc1Cl` (stereo unspecified): the Activity in data set [15] is -16.5%; in [16], -4.9%; in data set [17], 7.3%; in data set [14], 4%.
With `O=C(NCCSCc1cccc(I)c1)c1c(Cl)cccc1Cl`, the Activity turned out to be 88.3% in data set [15]; 9.2% in data set [16]; 47% in data set [8]; 40% in data set [10]; 1.1% in data set [12]; 19% in [17]. Besides, in [14], the Activity turned out to be 84.4%.
As to `O=C(NCCSCc1cccc(Cl)c1)c1c(C(F)(F)F)cccc1C(F)(F)F`, the Activity in [15] is 13.5%; in [16], -4.2%; in data set [17], -0.4%; in data set [14], 6.2%.
On the same counts, the results for `O=C(O)c1cccc(CSCCNC(=O)c2c(Cl)cccc2Cl)c1` are -3.8%, 7.1%, 3.2% and -11.4%.
On the same counts, the results for `NC(=O)c1cccc(CSCCNC(=O)c2c(Cl)cccc2Cl)c1` are 32.3%, -2.8%, -8.6% and 6.2%.
As for `O=C(NCCS(=O)(=O)Cc1cccc(O)c1)c1c(Cl)cccc1Cl`, the Activity in data set [15] was 9.6%; in data set [16], 7.7%; in [17] it was 4.4%; in data set [14] it was -10.1%.
For the compound `O=C(NC1CC1)c1cccc(CSCCNC(=O)c2c(Cl)cccc2Cl)c1`, the Activity in [15] was 11%; in data set [16], 0%; in [17], -1%; in [14], 1.9%.
`O=C(NCCSCc1ccccc1Cl)c1c(Cl)cccc1Cl`: the Activity in data set [15] is 80%; in [16], -0.5%; in [8], 65%; in [10], 48.8%; in data set [12], 31.6%; in data set [17], -11%. Further, the Activity in data set [14] amounted to 75.6%.
